Experimental data reported in ChEMBL document CHEMBL1177662, “Anti-influenza activity of phenethylphenylphthalimide analogs derived from thalidomide” (Bioorg Med Chem, 2010).
The source made the active and inactive calls. The rule behind the calls is not given here.

Tests used:
[1] = target: Polymerase acidic protein (Influenza A virus (A/Puerto Rico/8/1934(H1N1))) (UniProt P03433); experiment: Inhibition of Influenza A (A/PR/8/34/ (H1N1)) RNA polymerase acidin protein endonuclease PA domain assessed as M13mp18 ss DNA at 1 uM
Procedure, shortened: (§1)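 Recombinant His-tagged PA N-terminal endonuclease domain (residues 1–220), expressed in E. coli and purified by Ni-agarose and anion exchange. 0.35 μg (about 0.1 μM final) in 100 μl buffer at pH 7.3, with 1 μg M13mp18 circular ssDNA substrate and compound at 1 or 10 μM. A no-enzyme control was included. Digestion read by agarose electrophoresis with ethidium bromide staining.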

[2] = target: Polymerase acidic protein (Influenza A virus (A/Puerto Rico/8/1934(H1N1))) (UniProt P03433); experiment: Inhibition of Influenza A (A/PR/8/34/ (H1N1)) RNA polymerase acidin protein endonuclease PA domain assessed as M13mp18 ss DNA at 10 uM; procedure, shortened: as §1
Influenza A virus = experiment: Antiviral activity against Influenza A (A/PR/8/34/ (H1N1)) infected in MDCK cells assessed as inhibition of virus-induced cell death; type: functional, organism-based; conditions: A/Puerto Rico/8/1934(H1N1)
Procedure, shortened: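 Confluent MDCK monolayers (MEM, 10% FBS, 37 °C). Compound (0.63–80 μM, DMSO vehicle) premixed with 100 TCID50 H1N1 PR8 plus trypsin for 30 min at 37 °C, then added to PBS-washed cells. Incubated 4 days at 34 °C, 5% CO2. Formaldehyde-fixed, naphthol blue black stain, OD630 read. Viability scaled to mock (100%) and virus-only (0%) wells. Triplicate; EC50 estimated from dose–response curve.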

[3] = Cytotoxicity against dog MDCK cells; type: cell-based, Canis lupus familiaris
Procedure, shortened: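 Confluent MDCK monolayers (MEM, 10% FBS, 37 °C) exposed without virus to compound (0.63–80 μM, DMSO vehicle), premixed with trypsin 30 min at 37 °C. Incubated 4 days at 34 °C, 5% CO2. Formaldehyde fixation, naphthol blue black staining of viable cells, OD630 read. Triplicate; CC50 estimated from dose–response curve.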

| SMILES | inhibition [1] | inhibition [2] | EC50 (Influenza A virus) | CC50 [3] |
| --- | --- | --- | --- | --- |
| COc1cccc(CCc2ccc(N3C(=O)c4c(Cl)c(Cl)c(Cl)c(Cl)c4C3=O)cc2)c1 | inactive | inactive |  |  |
| COc1ccc(/C=C/c2ccc(N3C(=O)c4c(Cl)c(Cl)c(Cl)c(Cl)c4C3=O)cc2)cc1OC | inactive | inactive |  |  |
| O=C1c2ccccc2C(=O)N1c1ccccc1CCc1ccccc1 | inactive | inactive |  |  |
| COc1cccc(CCc2ccc(N3C(=O)c4ccccc4C3=O)cc2)c1 | inactive | inactive |  |  |
| COc1ccc(CCc2cccc(N3C(=O)c4ccccc4C3=O)c2)cc1OC | inactive | inactive |  |  |
| O=C1c2ccccc2C(=O)N1c1cccc(CCc2ccc(O)c(O)c2)c1 | inactive | Active | 26 µM |  |
| O=C1c2c(Cl)c(Cl)c(Cl)c(Cl)c2C(=O)N1c1ccccc1CCc1ccc(O)c(O)c1 | inactive | inactive |  |  |
| COc1ccc(CCc2ccc(N3C(=O)c4c(Cl)c(Cl)c(Cl)c(Cl)c4C3=O)cc2)cc1OC | inactive | inactive |  |  |
| COc1cccc(CCc2cccc(N3C(=O)c4c(Cl)c(Cl)c(Cl)c(Cl)c4C3=O)c2)c1 | inactive | inactive |  |  |
| O=C1c2ccccc2C(=O)N1c1ccc(/C=C/c2ccc(O)c(O)c2)cc1 | inactive | inactive |  |  |
| COc1ccc(CCc2ccccc2N2C(=O)c3c(Cl)c(Cl)c(Cl)c(Cl)c3C2=O)cc1OC | inactive | inactive |  |  |
| O=C1c2ccccc2C(=O)N1c1ccccc1CCc1ccc(O)c(O)c1 | inactive | Active | 48 µM | > 80 µM |
| O=C1c2c(Cl)c(Cl)c(Cl)c(Cl)c2C(=O)N1c1cccc(/C=C/c2ccccc2)c1 | inactive | inactive |  |  |
| O=C1c2c(Cl)c(Cl)c(Cl)c(Cl)c2C(=O)N1c1cccc(CCc2ccccc2)c1 | inactive | inactive |  |  |
| COc1ccc(CCc2ccccc2N2C(=O)c3ccccc3C2=O)cc1OC |  | inactive | > 80 µM | > 80 µM |
| O=C1c2ccccc2C(=O)N1c1ccc(CCc2ccccc2)cc1 | inactive | inactive |  |  |
| COc1ccc(CCc2ccc(N3C(=O)c4c(Cl)c(Cl)c(Cl)c(Cl)c4C3=O)cc2)cc1 | inactive | inactive |  |  |
| COc1ccc(CCc2cccc(N3C(=O)c4c(Cl)c(Cl)c(Cl)c(Cl)c4C3=O)c2)cc1 | inactive | inactive |  |  |
| O=C1c2c(Cl)c(Cl)c(Cl)c(Cl)c2C(=O)N1c1cccc(/C=C\c2ccccc2)c1 | inactive | inactive |  |  |

| SMILES | inhibition [1] | inhibition [2] | EC50 (Influenza A virus) | CC50 [3] |
| --- | --- | --- | --- | --- |
| O=C1c2c(Cl)c(Cl)c(Cl)c(Cl)c2C(=O)N1c1ccc(/C=C\c2ccccc2)cc1 | inactive | inactive |  |  |
| O=C1c2c(Cl)c(Cl)c(Cl)c(Cl)c2C(=O)N1c1ccc(CCc2ccc(O)c(O)c2)cc1 | inactive | inactive | 24 µM | > 80 µM |
| O=C1c2c(Cl)c(Cl)c(Cl)c(Cl)c2C(=O)N1c1cccc(CCc2cccc(O)c2)c1 | inactive | inactive |  |  |
| O=C1c2c(Cl)c(Cl)c(Cl)c(Cl)c2C(=O)N1c1ccccc1CCc1ccccc1 | inactive | inactive |  |  |
| COc1ccc(CCc2ccc(N3C(=O)c4ccccc4C3=O)cc2)cc1 | inactive | inactive |  |  |
| O=C1c2ccccc2C(=O)N1c1ccc(CCc2cccc(O)c2)cc1 | inactive | inactive | > 80 µM | > 80 µM |
| O=C1c2c(Cl)c(Cl)c(Cl)c(Cl)c2C(=O)N1c1cccc(/C=C/c2ccc(O)c(O)c2)c1 | inactive | inactive |  |  |
| O=C1c2c(Cl)c(Cl)c(Cl)c(Cl)c2C(=O)N1c1ccc(/C=C/c2ccccc2)cc1 | inactive | inactive |  |  |
| COc1ccc(CCc2ccc(N3C(=O)c4ccccc4C3=O)cc2)cc1OC | inactive | inactive |  |  |
| COc1ccc(/C=C/c2cccc(N3C(=O)c4c(Cl)c(Cl)c(Cl)c(Cl)c4C3=O)c2)cc1OC | inactive | inactive |  |  |
| O=C1c2ccccc2C(=O)N1c1ccc(/C=C/c2ccccc2)cc1 | inactive | inactive |  |  |
| O=C1c2c(Cl)c(Cl)c(Cl)c(Cl)c2C(=O)N1c1ccc(CCc2cccc(O)c2)cc1 | inactive | inactive |  |  |
| O=C1c2c(Cl)c(Cl)c(Cl)c(Cl)c2C(=O)N1c1cccc(CCc2ccc(O)cc2)c1 | inactive | inactive |  |  |
| O=C1c2c(Cl)c(Cl)c(Cl)c(Cl)c2C(=O)N1c1cccc(CCc2ccc(O)c(O)c2)c1 | inactive | inactive | > 80 µM | 44 µM |
| COc1ccc(CCc2cccc(N3C(=O)c4c(Cl)c(Cl)c(Cl)c(Cl)c4C3=O)c2)cc1OC | inactive | inactive |  |  |
| O=C1c2ccccc2C(=O)N1c1ccc(CCc2ccc(O)cc2)cc1 | inactive | inactive |  |  |
| O=C1c2c(Cl)c(Cl)c(Cl)c(Cl)c2C(=O)N1c1ccc(CCc2ccccc2)cc1 | inactive | inactive |  |  |
| O=C1c2c(Cl)c(Cl)c(Cl)c(Cl)c2C(=O)N1c1ccc(CCc2ccc(O)cc2)cc1 | inactive | inactive |  |  |
